Data as given in ChEMBL document CHEMBL1275396 (J Med Chem, 2010).

What was measured:
[1] = biological target: T1, Neuronal acetylcholine receptor; alpha3/beta4 (Rattus norvegicus, UniProt P04757+P12392); experiment: Displacement of [3H]epibatidine from rat alpha3beta4 nAChR expressed in […] cells after 3 hrs; type: cell-based
[2] = biological target: Neuronal acetylcholine receptor; alpha4/beta2 (Rattus norvegicus, UniProt P09483+P12390); experiment: Displacement of [3H]epibatidine from rat alpha4beta2 nAChR expressed in […] cells after 3 hrs; type: cell-based
[3] = biological target: T1, Neuronal acetylcholine receptor; alpha3/beta4; experiment: Partial agonist activity at rat alpha3beta4 nAChR expressed in […] cells assessed as increase of calcium influx by FLIPR assay; type: functional, cell-based
Outline: (§1)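 For functional assays, KXα3β4R2 cells (DMEM, 10% FBS, geneticin, 37°C, 7.5% CO2) were seeded into collagen-coated 96-well plates at about 50,000 cells/well. They grew to a confluent monolayer in 24 to 30 h before testing.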

[4] = biological target: Neuronal acetylcholine receptor; alpha3/beta4 (Rattus norvegicus) (UniProt P04757+P12392); experiment: Partial agonist activity at rat alpha3beta4 nAChR expressed in […] cells assessed as increase of calcium influx by FLIPR assay relative to control; type: functional, cell-based; outline: as §1
[5] = species on record: Rattus norvegicus; experiment: Selectivity ratio of Ki for rat alpha3beta4 nAChR to Ki for rat alpha4beta2 nAChR
Outline: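 KXα3β4R2 or KXα4β2R2 cells grown in DMEM with 10% FBS and 0.4 mg/mL geneticin at 37°C under 7.5% CO2. Cells were scraped, homogenised in Tris buffer and spun at 20,000 x g to give membranes. […] Ki was obtained from IC50 by Cheng-Prusoff.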

[6] = species on record: Rattus norvegicus; experiment: Selectivity ratio of Ki for rat alpha3beta4 nAChR to Ki for alpha7 nAChR in rat brain membranes; type: cell membranes

Neuronal acetylcholine receptor; alpha4/beta2, sequence (P09483 whole entry): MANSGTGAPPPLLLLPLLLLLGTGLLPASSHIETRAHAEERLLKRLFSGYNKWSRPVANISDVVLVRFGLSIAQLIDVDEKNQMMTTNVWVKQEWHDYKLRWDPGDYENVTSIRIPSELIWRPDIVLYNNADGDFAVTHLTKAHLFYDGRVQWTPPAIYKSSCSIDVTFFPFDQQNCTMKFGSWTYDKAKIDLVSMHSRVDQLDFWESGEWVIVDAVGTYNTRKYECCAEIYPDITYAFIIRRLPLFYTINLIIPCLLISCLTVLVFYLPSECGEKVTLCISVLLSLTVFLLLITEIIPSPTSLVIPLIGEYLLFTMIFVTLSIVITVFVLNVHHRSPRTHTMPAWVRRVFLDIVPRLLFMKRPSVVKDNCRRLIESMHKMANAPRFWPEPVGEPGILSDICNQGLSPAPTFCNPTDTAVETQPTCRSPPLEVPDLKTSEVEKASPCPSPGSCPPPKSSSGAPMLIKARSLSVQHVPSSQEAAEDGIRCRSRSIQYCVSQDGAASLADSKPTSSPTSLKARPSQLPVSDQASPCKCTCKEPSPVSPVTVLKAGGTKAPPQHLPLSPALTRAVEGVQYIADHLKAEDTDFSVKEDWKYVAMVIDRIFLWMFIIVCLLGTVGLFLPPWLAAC
Neuronal acetylcholine receptor; alpha4/beta2, sequence (P12390 whole entry): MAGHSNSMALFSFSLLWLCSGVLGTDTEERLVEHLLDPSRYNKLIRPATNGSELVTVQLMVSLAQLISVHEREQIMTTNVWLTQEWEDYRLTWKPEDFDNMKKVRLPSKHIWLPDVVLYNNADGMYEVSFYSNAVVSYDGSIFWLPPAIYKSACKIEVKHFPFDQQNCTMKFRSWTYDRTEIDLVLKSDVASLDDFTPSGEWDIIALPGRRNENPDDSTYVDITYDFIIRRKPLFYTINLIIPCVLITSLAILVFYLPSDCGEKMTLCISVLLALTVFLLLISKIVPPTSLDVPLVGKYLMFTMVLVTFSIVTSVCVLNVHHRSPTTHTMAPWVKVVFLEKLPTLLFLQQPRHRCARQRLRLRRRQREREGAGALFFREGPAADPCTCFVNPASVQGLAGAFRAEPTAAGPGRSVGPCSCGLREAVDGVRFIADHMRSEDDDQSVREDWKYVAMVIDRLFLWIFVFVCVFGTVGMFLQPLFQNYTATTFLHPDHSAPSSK
T1 sequence (P04757 whole entry): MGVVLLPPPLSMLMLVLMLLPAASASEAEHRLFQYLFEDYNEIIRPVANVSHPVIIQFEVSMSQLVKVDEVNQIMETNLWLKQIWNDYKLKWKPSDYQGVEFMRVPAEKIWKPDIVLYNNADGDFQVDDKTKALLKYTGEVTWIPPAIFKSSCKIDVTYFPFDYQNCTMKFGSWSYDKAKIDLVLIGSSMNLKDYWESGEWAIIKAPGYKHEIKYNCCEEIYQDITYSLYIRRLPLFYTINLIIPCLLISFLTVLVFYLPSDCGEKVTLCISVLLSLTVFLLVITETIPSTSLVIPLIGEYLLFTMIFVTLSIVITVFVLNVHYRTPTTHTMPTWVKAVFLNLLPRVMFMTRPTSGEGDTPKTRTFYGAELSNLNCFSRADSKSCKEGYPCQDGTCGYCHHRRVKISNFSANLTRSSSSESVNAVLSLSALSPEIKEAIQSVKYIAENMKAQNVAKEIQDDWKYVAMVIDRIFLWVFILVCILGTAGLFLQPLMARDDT
T1 sequence (P12392 whole entry): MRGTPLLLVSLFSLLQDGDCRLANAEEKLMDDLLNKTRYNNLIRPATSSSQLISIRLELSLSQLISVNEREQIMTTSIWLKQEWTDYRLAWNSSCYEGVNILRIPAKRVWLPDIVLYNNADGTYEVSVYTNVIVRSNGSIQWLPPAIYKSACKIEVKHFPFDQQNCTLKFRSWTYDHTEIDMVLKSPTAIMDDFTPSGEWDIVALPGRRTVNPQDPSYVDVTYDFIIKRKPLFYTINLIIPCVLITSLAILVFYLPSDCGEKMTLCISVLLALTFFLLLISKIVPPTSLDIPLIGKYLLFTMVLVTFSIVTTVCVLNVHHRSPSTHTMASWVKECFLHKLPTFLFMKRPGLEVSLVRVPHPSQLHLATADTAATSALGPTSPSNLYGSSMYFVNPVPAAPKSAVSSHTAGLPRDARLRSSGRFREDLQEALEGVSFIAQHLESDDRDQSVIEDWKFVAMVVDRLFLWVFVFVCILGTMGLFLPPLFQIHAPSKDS

SMILES	Ki [1]	Ki [2]	other results
O=C1Cc2ccccc2N1C1CC2CC(C1)N(Cc1ccccc1)C2 (stereo not given)	1.84 µM	> 10 µM	–
CN1C2C=C(c3cccnc3)CC1CCC2 (stereo not given)	–	0.0104 µM	EC50 [3]: 4.8 µM; Emax [4]: 44%
O=C1Cc2ccccc2N1C1CC2CCCC(C1)N2 (stereo not given)	–	> 100 µM	–
CCC(C)(C)C1CCC(N2CCC(C3C(=O)Nc4ccccc43)CC2)CC1 (stereo not given)	> 10 µM	> 10 µM	–
CN1CC2CC1CC(N1C(=O)Cc3ccccc31)C2 (stereo not given)	> 10 µM	> 10 µM	–
CC1CN(Cc2ccccc2)CCC1N1C(=O)Cc2ccccc21 (stereo not given)	> 10 µM	> 10 µM	–
CN1C2CCC1CC(N1C(=O)Cc3ccccc31)C2 (stereo not given)	–	> 100 µM	–
CC(c1ccc(C2CCCCC2)cc1)N1CCC(N2C(=O)Cc3ccccc32)CC1 (stereo not given)	> 10 µM	> 10 µM	–
CN1C2CCCC1CC(N1C(=O)Cc3ccccc31)C2 (stereo not given)	–	> 100 µM	–
C1=C(c2cccnc2)CC2CCC1CN2Cc1ccccc1 (stereo not given)	–	–	Ratio Ki [5]: 100; Ratio Ki [6]: 200; EC50 [3]: 2 µM; Emax [4]: 72%
